Screens from PubChem.
A selection: hits, their analogues and other compounds. The true share with any hit is near 2.1%.
Hck-Nef inh: inhibitors of Nef-activated human Hck kinase, primary screen, biochemical, Z-Lyte FRET, 384-well, Hck-YEEI; Tyrosine-protein kinase HCK (Homo sapiens), P08631; Recombinant Hck-YEEI plus Nef, Z-Lyte FRET kinase assay; inhibition, % at 20 µM; 0.68% of 220,000 active; AID 463187, 2010;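 active means Hck-Nef kinase inhibition above about 50%, limit read from the data; inactive means inhibition below that limit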;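 further: 0% = DMSO with Hck plus Nef and 100% = Hck alone without Nef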
Runt-CBFb FRET: inhibitors of RUNX1 Runt–CBFb binding, primary screen, biochemical, FRET, Cerulean-Runt, Venus-CBFb, uHTS; 0.46% of 220,000 active; Runt-related transcription factor 1 (Homo sapiens) + Core-binding factor subunit beta …; Cerulean-Runt/Venus-CBFb FRET ratio 530/480, 1 h; AID 1496, 2009; inhibition, % at 20 µM;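 active means inhibition over about 50% at 20 µM in the single-dose screen, limit read from the data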;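 further: 0% = DMSO wells and 100% = excess unlabeled CBFb competitor control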
Target sequence (Q01196 whole entry, looked up): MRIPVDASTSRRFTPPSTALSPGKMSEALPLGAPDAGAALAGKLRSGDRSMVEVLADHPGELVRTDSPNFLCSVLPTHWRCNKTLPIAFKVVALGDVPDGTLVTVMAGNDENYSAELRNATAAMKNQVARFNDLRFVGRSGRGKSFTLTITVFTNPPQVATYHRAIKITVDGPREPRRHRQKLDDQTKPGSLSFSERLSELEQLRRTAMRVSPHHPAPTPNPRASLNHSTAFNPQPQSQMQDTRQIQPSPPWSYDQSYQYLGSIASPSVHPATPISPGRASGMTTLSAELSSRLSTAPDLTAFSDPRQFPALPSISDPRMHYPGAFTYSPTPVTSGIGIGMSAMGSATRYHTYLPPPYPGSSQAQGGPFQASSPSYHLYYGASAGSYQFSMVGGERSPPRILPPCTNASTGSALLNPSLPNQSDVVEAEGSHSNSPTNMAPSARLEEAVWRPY
Target sequence (Q13951 whole entry, looked up): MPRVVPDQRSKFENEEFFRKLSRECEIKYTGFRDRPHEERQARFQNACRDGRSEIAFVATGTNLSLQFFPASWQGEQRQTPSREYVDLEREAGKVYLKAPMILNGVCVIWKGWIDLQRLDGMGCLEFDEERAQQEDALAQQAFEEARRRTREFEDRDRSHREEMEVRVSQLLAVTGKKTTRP
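Measured by: fluorescence energy transfer, 422 nm excitation, 530/480 nm emission; test system: Cerulean-tagged RUNX1 Runt domain (FRET donor) fusion protein; buffer or medium: Tris pH 7.5 buffer with BSA; compound: one dose, 20 µM compound, 1% DMSO; times: two 1 h room-temperature incubations shielded from light; benchmarks: unlabeled CBFb 5 µM, positive control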
pCIP destab: p/CIP-EGFP fusion destabilizers, primary screen, fluorescence, F442A cells; Q05BA5; 16 h; decrease of EGFP signal, % at 10 µM; 0.01% of 290,000 active;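 active means EGFP signal decrease of at least 30% at 10 µM or well 3 SD below plate mean, unless failing retest; inactive means the rest, including hits failing retest or dose response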
Runt-SMMHC FRET: inhibitors of RUNX1 Runt–CBFb-SMMHC binding, primary screen, biochemical, FRET, Cerulean-Runt, Venus-CBFb-SMMHC, uHTS; Runt-related transcription factor 1 (Homo sapiens) + Core-binding factor subunit beta …; Cerulean-Runt/Venus-CBFb-SMMHC FRET ratio 530/480, 1 h; inhibition, % at 20 µM; 0.74% of 220,000 active;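 active means mean inhibition across duplicate retests at 20 µM reaching about 50%, limit read from the data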;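 further: 0% = DMSO wells and 100% = wells with excess untagged CBFb-SMMHC; inhibitors lower the FRET ratio by blocking Runt binding to CBFb-SMMHC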
RanGTP-Impb inh: inhibitors of RanGTP-importin-beta interaction, primary screen, biochemical, FRET, CFP-Ran, YFP-importin-beta, homogeneous; cell-free CFP-Ran/YFP-importin-beta FRET ratio; inhibition, % (concentration not given with the values); 1.1% of 300,000 active; AID 2216, 2009;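 active means more than half of the replicate wells show a fall in the fluorescence ratio signal beyond about 16%, limit read from the data, passing the limit was not always enough; inconclusive means exactly half of the replicate wells pass the set limit; inactive means fewer than half of replicates pass the limit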;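 further: 0% = DMSO wells and 100% = Ran loaded with GDP instead of GTP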
DSG3 Ab inh: inhibitors of pemphigus antibody binding to DSG3, primary screen, biochemical, bead-based, flow cytometry, scFv-GFP | Desmoglein-3 (Homo sapiens), P32926 | DSG3-coupled beads, scFv-anti-DSG3-GFP binding; stronger effect = lower value | binding (percent of control), % at 10 µM | 0.48% of 310,000 active | AID 588358, 2011;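 active means binding more than 3 SD below its plate's average and above zero; inconclusive means below that plate limit but binding exactly zero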;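 further: hits lower antibody fragment binding to DSG3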
* hit, by the source's call.

Results for Cn1c(O)c(/C=N/NC(=O)c2ccncc2)c(=O)[nH]c1=S ?
Hck-Nef inh: -43; Runt-CBFb FRET: 32; pCIP destab: 0; Runt-SMMHC FRET: 71*; RanGTP-Impb inh: 6; DSG3 Ab inh: 105

Results for O=C1NC(=O)N(Cc2ccccc2)C(=O)/C1=C/N1CCCc2ccccc21 ?
Hck-Nef inh: 2; Runt-CBFb FRET: 17; pCIP destab: -7; Runt-SMMHC FRET: 18; RanGTP-Impb inh: 30*; DSG3 Ab inh: 102

What do the screens show for `COC(=O)C1=C(C)NC(=S)NC1c1ccc(N(CCCl)CCCl)cc1Cl` (centres undefined)?
DSG3 Ab inh: 83

Results for CCOC(=O)c1c(C)n(CCOC)c2ccc(O)cc12 ?
Hck-Nef inh: 2; Runt-CBFb FRET: 0; pCIP destab: 8; Runt-SMMHC FRET: 0; RanGTP-Impb inh: -1

How did COC(=O)C1=C(c2ccccc2)C[C@@H]2CC[C@H]1N2C(=O)N1CCC(C)CC1 do in these assays?
RanGTP-Impb inh: -2; DSG3 Ab inh: 105

Results for O=C(N/N=C/c1c(O)n(C2CC2)c(=S)[nH]c1=O)c1ccccc1O ?
Hck-Nef inh: 2; Runt-CBFb FRET: 42; pCIP destab: -6; Runt-SMMHC FRET: 73*; RanGTP-Impb inh: 0; DSG3 Ab inh: 97

What do the screens show for `Cc1ccc(C2(O)CN3CCC2CC3)cc1` (centres undefined)?
pCIP destab: 1; RanGTP-Impb inh: 1; DSG3 Ab inh: 84

Results for CCC(=NCc1ccco1)c1c(O)n(C2CCCCC2)c(=O)[nH]c1=O ?
Hck-Nef inh: 1; Runt-CBFb FRET: 38; pCIP destab: -21; Runt-SMMHC FRET: 102*; RanGTP-Impb inh: 1

Results for CC(C)c1ccc(N2C(=O)NC(=O)/C(=C/c3cnc(-c4ccccc4)nc3)C2=O)cc1 ?
Hck-Nef inh: 6; Runt-CBFb FRET: 0; pCIP destab: -20; Runt-SMMHC FRET: 1; RanGTP-Impb inh: 1; DSG3 Ab inh: 94

What do the screens show for `Cc1c(CC(=O)N2C[C@H]3C[C@@H](C2)c2cccc(=O)n2C3)c(=O)oc2c(C)c(O)ccc12`?
pCIP destab: -1; RanGTP-Impb inh: 71*; DSG3 Ab inh: 101

How did Cc1ccc2cc(C=C(C#N)C#N)c(Cl)nc2c1 do in these assays?
Hck-Nef inh: 8; Runt-CBFb FRET: -4; pCIP destab: -2; Runt-SMMHC FRET: -18; RanGTP-Impb inh: 51*

Results for CCCCn1c(O)c(/C=N/NC(=O)c2ccncc2)c(=O)[nH]c1=S ?
Hck-Nef inh: -47; Runt-CBFb FRET: 62*; pCIP destab: 4; Runt-SMMHC FRET: 82*; RanGTP-Impb inh: 5; DSG3 Ab inh: 97

How did COc1ccc(CCNCc2ccccc2)cc1 do in these assays?
pCIP destab: -4; RanGTP-Impb inh: 3; DSG3 Ab inh: 101

Results for COCCCNC(=O)c1c(N)n(Cc2ccco2)c2nc3ccccc3nc12 ?
Hck-Nef inh: 47; Runt-CBFb FRET: 76*; pCIP destab: -17; Runt-SMMHC FRET: 81*; RanGTP-Impb inh: 72*; DSG3 Ab inh: 95

How did CC(C)CNC(=O)c1c(N)n(Cc2ccco2)c2nc3ccccc3nc12 do in these assays?
Hck-Nef inh: 15; Runt-CBFb FRET: 79*; pCIP destab: -14; RanGTP-Impb inh: -1

Results for O=C(NCC(c1cccnc1)N1CCOCC1)Oc1ccccc1 (centres undefined) ?
Hck-Nef inh: 0; Runt-CBFb FRET: 2; pCIP destab: 3; Runt-SMMHC FRET: 0; RanGTP-Impb inh: inconclusive; DSG3 Ab inh: 105

Results for CCc1cc(=O)[nH]c(SCCCF)n1 ?
Hck-Nef inh: 19; Runt-CBFb FRET: 0; pCIP destab: 6; Runt-SMMHC FRET: -3; RanGTP-Impb inh: inconclusive; DSG3 Ab inh: 100

What do the screens show for `O=C(NC(C(Cl)Cl)N1CCOCC1)c1ccccc1` (centres undefined)?
Hck-Nef inh: -31; Runt-CBFb FRET: -1; pCIP destab: -4; Runt-SMMHC FRET: -2; RanGTP-Impb inh: 22*; DSG3 Ab inh: 95

What do the screens show for `COC(=O)C1=C(c2ccc(Cl)c(C(F)(F)F)c2)C[C@@H]2CC[C@H]1N2C(=O)NCc1ccco1`?
DSG3 Ab inh: 106

How did Nc1c(C(=O)OCC2CCCO2)c2nc3ccccc3nc2n1Cc1cccs1 (centres undefined) do in these assays?
Hck-Nef inh: 30; Runt-CBFb FRET: 28; pCIP destab: -17; Runt-SMMHC FRET: 85*; RanGTP-Impb inh: inconclusive; DSG3 Ab inh: 97

How did Cc1cccc(C)c1OC(=O)Cc1ccccc1 do in these assays?
Hck-Nef inh: 27; Runt-CBFb FRET: -1; pCIP destab: 0; Runt-SMMHC FRET: 1; RanGTP-Impb inh: 0; DSG3 Ab inh: 108

What do the screens show for `Cc1ccc([C@@H]2C[C@H]3[C@@H](CN2S(=O)(=O)c2ccc(Cl)cc2)C(=O)C[C@@H](c2ccccc2F)N3S(=O)(=O)c2ccc(C)cc2)cc1`?
DSG3 Ab inh: 99

How did COc1ccc(OC)c(N=Cc2c(O)[nH]c(=O)[nH]c2=O)c1 do in these assays?
pCIP destab: 2; RanGTP-Impb inh: 2; DSG3 Ab inh: 100

How did CCC(=NCc1cccnc1)c1c(O)n(C2CCCCC2)c(=O)[nH]c1=O do in these assays?
Hck-Nef inh: 2; Runt-CBFb FRET: 0; pCIP destab: -1; Runt-SMMHC FRET: -2; RanGTP-Impb inh: 0; DSG3 Ab inh: 99

How did Nc1ccccc1-[n+]1c(-c2ccccc2)cc(-c2ccccc2)cc1-c1ccccc1 do in these assays?
Hck-Nef inh: -12; Runt-CBFb FRET: 1; pCIP destab: 1; Runt-SMMHC FRET: -4; RanGTP-Impb inh: 41*; DSG3 Ab inh: 105

Results for OCC(Br)CBr (centres undefined) ?
DSG3 Ab inh: 99

What do the screens show for `CN(C)S(=O)(=O)c1cc(NC(=O)COC(=O)Cc2ccccc2)ccc1Cl`?
Hck-Nef inh: -4; Runt-CBFb FRET: -2; pCIP destab: 4; Runt-SMMHC FRET: -2; RanGTP-Impb inh: inconclusive; DSG3 Ab inh: 88*
